Measurements as given in PubChem BioAssay.
The source made the active and inactive calls.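 How the source made its calls, unless noted: active means a full or partial loss of lipid-probe fluorescence in the fish gall bladder, intestine or both, judged by eye; inactive means no fluorescence loss, or compound toxic to the fish.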

What was measured:
[1] = inhibitors of TNFa-induced NFkB p65 translocation, primary screen, imaging, HUVEC, MLSMR starter and 10KST1 sets (AID 438;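 active means inhibition above 20% together with a positive visual image hit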;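 further: compound added about 3h40 before a 20 min TNFalpha stimulation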;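 on inhibition: signal is the nuclear over cytoplasmic p65 intensity ratio per well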); details: HUVEC TNFa-induced p65 nuclear translocation; cell count: measured here: nuclei count (cytotoxicity indicator), at 2.08 µM; inhibition: at 2 µM, stronger effect = higher value, 0% TNFa-plus-vehicle, 100% no-TNFa wells
[2] = inhibitors of E-selectin induction by TNFa, primary screen, imaging, HUVEC, immunofluorescence, MLSMR starter and 10KST1 sets (AID 487;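 active means visually confirmed hit in the image check and inhibition above 20%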;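 on inhibition: signal is fraction of cell area covered by stained E-selectin grains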;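 on nuclei count: 100% = median nuclei count of all wells on the same plate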); details: HUVEC TNFalpha-induced E-selectin immunofluorescence imaging, at 2 µM; inhibition: stronger effect = higher value; nuclei count: measured here: cell number, toxicity
[3] = DUSP6 inhibitors restoring Erk phosphorylation by chemical complementation, primary imaging in DUSP6-transfected HeLa (AID 609;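 active means compounds giving at least 50% inhibition in the cell-based MKP-3 phosphatase rescue imaging test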;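 on inhibition: phospho-Erk level distribution per well compared with pooled transfected vehicle control wells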); details: HeLa MKP-3 transfected, phospho-Erk imaging KS statistic, at 10 µM, cells stimulated with TPA for 15 min
[4] = target: Dual specificity protein phosphatase 6 (Homo sapiens) (UniProt Q16828); test: as above; details: HeLa MKP-3 transfected, phospho-Erk imaging KS statistic; at 10 µM; stronger effect = higher value; cells stimulated with TPA for 15 min
[5] = target: Voltage-gated potassium channel subunit beta-2 (Rattus norvegicus) (UniProt P62483); test: KvBeta enzyme negative modulators, primary screen, biochemical, NADPH fluorescence (AID 622;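 active means fluorescence slope higher than the sample average by over 3 SD, cut at about -0.22 in these data, passing the limit was not always enough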;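 further: slope of raw intensity against log time taken from 70 to 1610 s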); details: recombinant KvBeta, 4-cyanobenzaldehyde reduction, at 10 µM, stronger effect = higher value
[6] = target: Voltage-gated potassium channel subunit beta-2 (Rattus norvegicus) (UniProt P62483); test: KvBeta positive modulators, primary screen, biochemical, NADPH fluorescence (AID 623;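 active means NADPH fluorescence slope more negative than the mean of all samples by about 3 SD, 99.7% confidence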;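 further: fluorescence intensity change per second fitted from 20 to 320 s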); details: Recombinant KvBeta, NADPH fluorescence decrease slope, 10 min; at 10 µM; stronger effect = lower value
[7] = target: Alpha-2C adrenergic receptor (Homo sapiens) (UniProt P18825); test: modulators of alpha2C/GIRK thallium flux, primary screen, cell-based, HEK293 alpha2C/GIRK1/2 (AID 624;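 active means fluorescence slope after compound addition differing from the mean of all screened samples at 99.7% confidence, in either direction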;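 further: slope of fluorescence ratio to pre-addition baseline per second over 15 to 24 s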); details: thallium flux BTC fluorescence, at 10 µM, actives lie on both sides
[8] = inhibitors of larval lipid processing in zebrafish, primary screen, whole organism, PED6 fluorescence, gall bladder and intestine (AID 686); details: Zebrafish larvae PED6 lipid processing, fluorescence scoring; screened at 20 µM (by protocol);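 further: larvae 5 to 7 days old with five fish per well; signal comes from phospholipase A2 cleavage of quenched PED6 carried via bile; overnight exposure to compound and PED6 before scoring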
In short: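 Also added: quenched phospholipase substrate PED6, 100 nM final, ingested by larvae; System: zebrafish larvae, 5-7 d; Quantity: 5 larvae per well; Compound: 20 µM single dose; Schedule: overnight compound and PED6 incubation; Read-out: visual per-well fluorescence inhibition score; Measured by: By-eye fluorescence microscopy; Medium: E3.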

[9] = inhibitors of Chlamydomonas gravitaxis, primary screen, whole organism, Chlamydomonas reinhardtii, WT vs cilia-less mutant, absorbance, 96-well (AID 463189;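 active means inhibition at or above 50% relative to wild type and mutant plate controls; inactive means inhibition below 50%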;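 further: 0% = wild type cc124 cells in DMSO and 100% = ciliumless bld1 mutant cells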); details: OD600 absorbance, 2 days, at 10 µM, stronger effect = higher value
[10] = measured here: cell density z-score
[11] = measured here: nuclear c-Myc green intensity z-score
[12] = measured here: nuclear pErk red intensity z-score, stronger effect = higher value

Voltage-gated potassium channel subunit beta-2 (Rattus norvegicus), sequence (P62483 whole entry, looked up): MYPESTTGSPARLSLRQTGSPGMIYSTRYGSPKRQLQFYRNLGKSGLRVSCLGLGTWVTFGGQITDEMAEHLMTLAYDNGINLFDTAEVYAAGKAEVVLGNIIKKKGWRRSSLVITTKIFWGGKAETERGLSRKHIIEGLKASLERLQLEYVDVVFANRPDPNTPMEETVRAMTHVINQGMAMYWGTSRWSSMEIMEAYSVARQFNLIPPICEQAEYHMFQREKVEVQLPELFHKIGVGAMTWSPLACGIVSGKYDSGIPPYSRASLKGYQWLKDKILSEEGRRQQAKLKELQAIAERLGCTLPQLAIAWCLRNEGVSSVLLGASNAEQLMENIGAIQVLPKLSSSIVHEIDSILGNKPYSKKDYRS
Dual specificity protein phosphatase 6 (Homo sapiens), sequence (Q16828 whole entry, looked up): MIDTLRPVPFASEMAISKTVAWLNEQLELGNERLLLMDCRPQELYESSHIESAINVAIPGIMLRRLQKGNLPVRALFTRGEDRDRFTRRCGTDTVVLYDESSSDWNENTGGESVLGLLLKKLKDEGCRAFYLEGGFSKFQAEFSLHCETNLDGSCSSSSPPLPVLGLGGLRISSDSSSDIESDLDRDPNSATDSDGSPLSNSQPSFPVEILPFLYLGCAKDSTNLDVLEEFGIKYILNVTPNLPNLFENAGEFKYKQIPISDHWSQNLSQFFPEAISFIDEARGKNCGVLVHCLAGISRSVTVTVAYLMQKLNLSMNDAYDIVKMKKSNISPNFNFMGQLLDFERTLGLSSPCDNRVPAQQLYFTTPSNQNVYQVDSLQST
Alpha-2C adrenergic receptor (Homo sapiens), sequence (P18825 whole entry, looked up): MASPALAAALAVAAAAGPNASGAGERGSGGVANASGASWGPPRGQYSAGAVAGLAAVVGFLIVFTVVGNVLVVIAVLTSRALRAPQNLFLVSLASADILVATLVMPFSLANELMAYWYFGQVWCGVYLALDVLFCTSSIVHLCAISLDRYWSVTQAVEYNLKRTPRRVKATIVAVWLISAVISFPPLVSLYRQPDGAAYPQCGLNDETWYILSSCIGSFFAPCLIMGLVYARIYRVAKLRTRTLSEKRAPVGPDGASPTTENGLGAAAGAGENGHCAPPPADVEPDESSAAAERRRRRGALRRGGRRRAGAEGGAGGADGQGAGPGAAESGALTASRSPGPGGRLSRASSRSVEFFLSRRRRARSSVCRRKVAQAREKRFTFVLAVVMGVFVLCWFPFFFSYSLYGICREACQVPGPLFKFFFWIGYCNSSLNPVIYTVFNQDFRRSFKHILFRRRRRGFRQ

Row | Compound | cell count [1] | inhibition [1] | inhibition [2] | nuclei count [2] [%] | z-score [3, 10] | z-score [3, 11] | z-score [3, 12] | inhibition [4] | fluorescence slope [5] | NADPH fluorescence slope [6] | slope [7] | outcome [8] | inhibition [9]
1 | CN(C)c1nc2sc3c(c2c(=O)n1C)CC(C)(C)OC3 | 651 | -12.1% (inactive) | -452% (inactive) | 185 | -0.36 | 0.198 | 1 | -0.159% (inactive) | -0.514 (inactive) | -4.6e-05 (inactive) | 0.00471 (inactive) | inactive | 157% (active)
2 | C=CCc1c(C)nc(SCCC)[nH]c1=O | 540 | -10.1% (inactive) | -102% (inactive) | 135 | 0.611 | -0.0505 | -0.577 | 7.93% (inactive) | -0.486 (inactive) | -1.9e-05 (inactive) | 0.0077 (inactive) | inactive | 18.7% (inactive)
3 | N#Cc1c(SCC(=O)O)nc(N2CCCCC2)c2c1CCCC2 | 555 | 7.3% (inactive) | -50% (inactive) | 123 | 0.186 | -1.79 | 0.996 | 16.8% (inactive) | -0.535 (inactive) | -4.5e-05 (inactive) | 0.00499 (inactive) | inactive | 6.88% (inactive)
4 | COc1cccc(C2/C(=C(/O)c3cnn(-c4ccccc4)c3C)C(=O)C(=O)N2CCN(C)C)c1OC (stereo not drawn) | 502 | 6.3% (inactive) | -119% (inactive) | 152 | -0.295 | 0.206 | -1.1 | -7.01% (inactive) | -0.506 (inactive) | -2.1e-05 (inactive) | 0.00541 (inactive) | inactive | 8.54% (inactive)
5 | Cc1cc(C)c2nc(SCCC#N)nc(C)c2c1 | 635 | -4.4% (inactive) | 9.3% (inactive) | 157 | 0.288 | -0.415 | 1 | -2.91% (inactive) | -0.508 (inactive) | -6.6e-05 (inactive) | 0.00476 (inactive) | inactive | 4.11% (inactive)
6 | Cc1c(N2C(=O)SC(CC(=O)O)C2=O)c(=O)n(-c2ccccc2)n1C (stereo not drawn) | 500 | 1.9% (inactive) | -80.6% (inactive) | 128 | -1.16 | -0.83 | -0.709 | -10.5% (inactive) | -0.518 (inactive) | -3.7e-05 (inactive) | 0.00585 (inactive) | inactive | -1.65% (inactive)
7 | COc1cc(OC)cc(C(=O)N2CCC(N3CCCCCC3)CC2)c1 | 372 | -26.6% (inactive) | -111% (inactive) | 132 | 2.06 | -1.95 | -0.585 | 32.7% (inactive) | -0.337 (inactive) | -2.1e-05 (inactive) | 0.00559 (inactive) | inactive; toxic | 29.1% (inactive)
8 | Cc1c(/C(O)=C2/C(=O)C(=O)N(CCCN3CCOCC3)C2c2ccncc2)cnn1-c1ccccc1 (stereo not drawn) | 518 | 8.4% (inactive) | -181% (inactive) | 149 | 0.69 | 0.756 | -0.189 | 8.76% (inactive) | -0.552 (inactive) | -1.5e-05 (inactive) | 0.00511 (inactive) | inactive | 15.5% (inactive)
9 | Cc1nn(-c2cccc(Cl)c2)c2c1C(c1ccncc1)C(C#N)=C(N)O2 (stereo not drawn) | 374 | -13.7% (inactive) | -56% (inactive) | 98.8 | -2.16 | -0.307 | -1.54 | 2.46% (inactive) | -0.382 (inactive) | 4.7e-05 (inactive) | 0.00526 (inactive) | inactive | -1.15% (inactive)
10 | CN(C)c1nc2n(c(=S)n1)CCS2 | 604 | -3.2% (inactive) | -204% (inactive) | 109 | -0.355 | -0.0746 | 0.173 | 16.1% (inactive) | -0.409 (inactive) | -2e-05 (inactive) | 0.00562 (inactive) | inactive | -16.2% (inactive)
11 | CC1(C)CC(N(Cc2ccco2)C(=O)Cc2ccccc2)CCO1 (stereo not drawn) | 535 | 12.5% (inactive) | -104% (inactive) | 145 | -0.358 | 2.8 | -0.796 | 3.5% (inactive) | -0.485 (inactive) | -3.2e-05 (inactive) | 0.00539 (inactive) | inactive | 6.62% (inactive)
12 | CCCCCCc1cc2cc(C(=O)NC)c(=N)oc2cc1O | 346 | -2% (inactive) | -68.8% (inactive) | 90.1 | -0.814 | 2.52 | -2.41 | 13.2% (inactive) | -0.446 (inactive) | -6.7e-05 (inactive) | 0 (inactive) | inactive | -9.65% (inactive)
13 | CCN(CC)CCN1C(=O)C(=O)/C(=C(/O)c2ccc(C)cc2)C1c1cccnc1 (stereo not drawn) | 390 | -0.5% (inactive) | -20.8% (inactive) | 113 | 0.619 | -0.778 | 0.527 | -5.89% (inactive) | -0.426 (inactive) | -5.7e-05 (inactive) | 0.00669 (inactive) | inactive | 8.05% (inactive)
14 | CCOC(=O)COc1ccc(Oc2nc(C)cc(OC)n2)nn1 | 443 | -4.6% (inactive) | -136% (inactive) | 152 | 0.693 | -0.0792 | 0.257 | 0.671% (inactive) | -0.417 (inactive) | -8.4e-05 (inactive) | 0.00639 (inactive) | inactive | 9.9% (inactive)
15 | C=C(c1ccc(OCCO)cc1)c1ccc(OCCO)cc1 | 323 | -11% (inactive) | -16.1% (inactive) | 129 | 0.426 | 0.397 | -0.652 | 1.6e-07% (inactive) | -0.405 (inactive) | -0.000129 (inactive) | 0.00576 (inactive) | inactive | 13.7% (inactive)
16 | Cc1c(C(Nc2ccccn2)c2ccccc2)c(=O)n(-c2ccccc2)n1C (stereo not drawn) | 522 | -5.3% (inactive) | -96.1% (inactive) | 136 | -0.885 | 0.0466 | 1.12 | -9.7% (inactive) | -0.508 (inactive) | -9.6e-05 (inactive) | 0.00524 (inactive) | inactive | 23.1% (inactive)
17 | N#CC1(P(=O)(c2ccccc2)c2ccccc2)CC1 | 481 | -10.9% (inactive) | -110% (inactive) | 143 | -0.778 | -0.637 | -0.322 | 11.3% (inactive) | -0.546 (inactive) | -5.6e-05 (inactive) | 0.00538 (inactive) | inactive | 5.77% (inactive)
18 | NC(=O)CSc1c[nH]c2ccccc12 | 640 | -5.5% (inactive) | 73.3% (inactive) | 169 | -1.08 | 0.978 | -1.28 | 17% (inactive) | -0.497 (inactive) | -4.9e-05 (inactive) | 0.00438 (inactive) | inactive | 31.3% (inactive)
19 | COC(=O)c1ccc(Oc2nc3ccccc3n3c(C)nnc23)cc1 | 328 | -6.8% (inactive) | -57.8% (inactive) | 74 | 0.524 | 1.04 | -0.937 | 24.7% (inactive) | -0.434 (inactive) | -1.9e-05 (inactive) | 0.00622 (inactive) | inactive | 27% (inactive)
20 | COc1ccccc1C(CC(=O)Nc1nccs1)c1ccco1 (stereo not drawn) | 354 | -14.3% (inactive) | -98.9% (inactive) | 155 | -0.704 | -0.887 | -0.714 | 1.75% (inactive) | -0.398 (inactive) | -7.2e-05 (inactive) | 0.00663 (inactive) | inactive | 31.8% (inactive)
21 | CC(C)(C)NC(=O)CSc1nsc(SCC(=O)NC(C)(C)C)c1C#N | 601 | -26% (inactive) | 18.9% (inactive) | 178 | -0.466 | -1.37 | 0.955 | -4.27% (inactive) | -0.412 (inactive) | -6.5e-05 (inactive) | 0.00541 (inactive) | inactive | 12.4% (inactive)
22 | CCOP(=O)(c1ccccc1)C1(C#N)CCCC1 (stereo not drawn) | 492 | -9.6% (inactive) | -215% (inactive) | 150 | -1.11 | -1.86 | 0.943 | -3.98% (inactive) | -0.513 (inactive) | -0.000169 (inactive) | 0.00467 (inactive) | inactive; toxic | 4.97% (inactive)
23 | CCOc1ccc2c(C)nc(NC3=NC(C)(C)C=C(C)N3)nc2c1 | 641 | -3.1% (inactive) | 46.4% (inactive) | 158 | -1.28 | 1.6 | 1.26 | -9.66% (inactive) | -0.373 (inactive) | -4.2e-05 (inactive) | 0.00624 (inactive) | inactive | 19.3% (inactive)
24 | COc1cccc(C(=O)N2CCN(S(=O)(=O)Cc3ccccc3)CC2)c1OC | 424 | -16.3% (inactive) | -254% (inactive) | 195 | 0.309 | -0.845 | -0.459 | 12.7% (inactive) | -0.291 (inactive) | 1.9e-05 (inactive) | 0.00419 (inactive) | inactive | 17.5% (inactive)
25 | Clc1ccc(SCc2cn3ccsc3n2)cc1 | 516 | -11.3% (inactive) | -61.5% (inactive) | 170 | -0.751 | 0.432 | -0.146 | -11% (inactive) | -0.476 (inactive) | -0.000195 (inactive) | 0.0044 (inactive) | inactive | 31.1% (inactive)
26 | COc1cc2c(C(=O)N3CCN(c4ccccc4)CC3)c(C)oc2cc1Br | 539 | -0.9% (inactive) | -65.1% (inactive) | 139 | 1.72 | -0.592 | -0.944 | 10.5% (inactive) | -0.532 (inactive) | -2.7e-05 (inactive) | 0.00643 (inactive) | inactive | 1.23% (inactive)
